The values below come from ChEMBL document CHEMBL2331524, “Potent proteasome inhibitors derived from the unnatural cis-cyclopropane isomer of Belactosin A: synthesis, biological activity, and mode of action” (J Med Chem, 2013).

Broadly, the pIC50 is the negative decadic logarithm of the IC50, by convention in mol/L. Low readings indicate a high IC50, high ones a low IC50. The half-life is the time needed for the level to fall by half in the phase considered. Read a low half-life as fast loss.

pIC50: −log10 of the molar value. Activity calls are given as the source filed them.

Data set [1] addresses T1, Proteasome Macropain subunit MB1 (Homo sapiens, UniProt P28074).
T1 sequence (P28074 whole entry): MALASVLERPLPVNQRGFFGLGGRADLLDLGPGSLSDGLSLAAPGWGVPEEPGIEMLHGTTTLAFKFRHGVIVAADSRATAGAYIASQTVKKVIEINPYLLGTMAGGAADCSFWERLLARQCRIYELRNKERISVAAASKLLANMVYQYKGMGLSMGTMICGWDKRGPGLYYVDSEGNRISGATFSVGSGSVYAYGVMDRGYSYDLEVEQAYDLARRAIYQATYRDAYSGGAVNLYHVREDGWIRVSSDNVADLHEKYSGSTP
As to the kind of experiment: Inhibition of chymotrypsin-like activity of human 20S proteasome beta 5 subunit using Suc-LLVY-AMC as substrate after 60 mins by fluorescence assay.

Data set [2] deals with T2, Proteasome subunit beta type-8 (Homo sapiens) (UniProt P28062).
T2 sequence (whole entry): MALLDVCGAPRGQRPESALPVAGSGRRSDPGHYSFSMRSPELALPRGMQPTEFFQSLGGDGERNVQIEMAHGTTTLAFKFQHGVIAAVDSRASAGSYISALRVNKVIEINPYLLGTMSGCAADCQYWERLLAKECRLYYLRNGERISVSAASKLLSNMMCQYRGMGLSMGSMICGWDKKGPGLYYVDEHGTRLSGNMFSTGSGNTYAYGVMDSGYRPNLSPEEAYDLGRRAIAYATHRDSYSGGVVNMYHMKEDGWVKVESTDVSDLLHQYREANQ
As to the kind of experiment: Inhibition of chymotrypsin-like activity of human 20S immunoproteasome beta 5 subunit using […] at 0.3 uM incubated for 5 mins prior to […] measured after 1 hr by ELISA. On the technique in general: In an ELISA, binding on a coated surface is turned into a signal by an enzyme label.

Data set [3] concerns the target T3, Proteasome Macropain subunit MB1 (Homo sapiens) (UniProt P28074).
T3 sequence (whole entry): T1 sequence (P28074 whole entry)
Kind of data set: Inhibition of chymotrypsin-like activity of human constitutive 20S proteasome beta 5 subunit using […] at 0.3 uM incubated for 5 mins prior to […] measured after 1 hr by ELISA.

Data set [4] concerns HCT-116. As to the kind of experiment: Cell cycle arrest in human HCT116 cells assessed as accumulation at G2/M phase after 24 hrs by propidium iodide staining-based flow cytometric analysis. It is filed as functional.
Data set [5] has as its system HCT-116. As to the kind of experiment: Inhibition of proteasome in human HCT116 cells assessed as accumulation of p53 by Western blotting analysis. The data set is classed as cell-based. The method in brief: (§1)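 Cell extracts were immunoblotted for p53, read as a cellular marker of proteasome blockade, and for cleaved PARP, read as an apoptosis marker.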
On the technique in general: In western blotting, separated proteins are transferred to a membrane and probed.

Data set [6] concerns HCT-116. Kind of data set: Induction of apoptosis in human HCT116 cells assessed as induction of PARP cleavage by Western blotting analysis. It is filed as functional, cell-based. The essentials:
as §1

Data set [7] has as its system HCT-116. Kind of data set: Cytotoxicity against human HCT116 cells after 72 hrs by CCK-8 assay. The data set is classed as functional, cell-based. The conditions noted are these: HCT-116, 72 h. Background: Tetrazolium assays rely on reduction of a dye to a coloured formazan, in cell work by metabolically active cells.
Data set [8] is described as follows: Half life in TEAA buffer at pH 7.4 by HPLC analysis. It is filed as physicochemical. The essentials:
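Compound incubated in 0.1 M triethylammonium acetate (TEAA) buffer, pH 7.4, at 37 °C. The time course was recorded by HPLC, and the half-life (t1/2) was determined from that time course.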

Data set [9] has as its target T3, Proteasome Macropain subunit MB1 (Homo sapiens). The conditions noted are these: 2.5 uM.
For data set [10], the target named is T2, Proteasome subunit beta type-8 (Homo sapiens). Kind of data set: Inhibition of chymotrypsin-like activity of human 20S immunoproteasome beta 5 subunit using […] at 2.5 uM incubated for 5 mins prior to […] measured after 1 hr by ELISA.
Data set [11] concerns the target T3, Proteasome Macropain subunit MB1 (Homo sapiens). As to the kind of experiment: Reversible inhibition of chymotrypsin-like activity of human 20S proteasome beta 5 subunit using Suc-LLVY-AMC as substrate incubated for 12 hrs prior to substrate addition followed by compound wash out measured after 1 hr by dialysis method.
For data set [12] the target is unchanged. Kind of data set: Irreversible inhibition of chymotrypsin-like activity of human 20S proteasome beta 5 subunit using Suc-LLVY-AMC as substrate incubated for 12 hrs prior to substrate addition followed by compound wash out measured after 1 hr by dialysis method.

On to `CC[C@H](C)[C@@H]1C(=O)O[C@H]1C(=O)N[C@H]1C[C@H]1C[C@@H](CCc1ccccc1)NC(=O)c1ccc2ccccc2c1`, for which the negative-log IC50 (pIC50) in data set [1] was 7.48. In turn, `C=C[C@H](C[C@@H]1C[C@@H]1NC(=O)[C@@H]1OC(=O)[C@H]1[C@@H](C)CC)NC(=O)c1ccccc1` gave a pIC50 in [1] of 6.89. Still for that read-out and setting: the figure for `C=C[C@H](C[C@@H]1C[C@@H]1NC(=O)[C@@H]1OC(=O)[C@H]1[C@@H](C)CC)NC(=O)[C@@H](C)NC(=O)OCc1ccccc1` is 7.24.

Take `CC[C@H](C)[C@@H]1C(=O)O[C@H]1C(=O)N[C@H]1C[C@H]1C[C@H](NC(=O)[C@H](C)N)C(=O)O` [BELACTOSIN A]: the pIC50 in data set [1] is 5.84. In addition, the inhibition result in data set [2] and in data set [3] was “Active” in each case. As to `CC[C@H](C)[C@@H]1C(=O)O[C@H]1C(=O)N[C@H]1C[C@H]1C[C@@H](CCc1ccccc1)NC(=O)[C@H](C)NC(=O)c1ccc2ccccc2c1`, the values for the pIC50 in [1] and in data set [7] were 8.00 and 6.10, respectively. Also, the outcome in [4] and in [6] was Active. For the same compound, the “p53 accumulation (active/inactive)” value in data set [5] was “Active”.

For `CC(C)[C@H](O)[C@@]12NC(=O)[C@H](C)[C@@H]1OC2=O` [OMURALIDE], in data set [8], the half-life was 13 min. With `CC[C@H](C)[C@@H]1C(=O)O[C@H]1C(=O)N[C@H]1C[C@H]1C[C@@H](Cc1ccc2ccccc2c1)NC(=O)[C@H](C)NC(=O)OCc1ccccc1`, the pIC50 in [1] was 6.70.

As for `CC[C@H](C)[C@@H]1C(=O)O[C@H]1C(=O)N[C@H]1C[C@H]1C[C@@H](CCc1ccc2ccccc2c1)NC(=O)[C@H](C)NC(=O)OCc1ccccc1`, the pIC50 in [1] was 7.54. For `C=C[C@H](C[C@@H]1C[C@@H]1NC(=O)[C@@H]1OC(=O)[C@H]1[C@@H](C)CC)NC(=O)[C@H](C)NC(=O)c1ccc2ccccc2c1`, the pIC50 was 7.60 in [1] and 5.58 in data set [7]. Besides, the outcome in data set [4] and in data set [6] was Active. Moreover, the “p53 accumulation (active/inactive)” value in data set [5] was “Active”. `C=C[C@H](C[C@@H]1C[C@@H]1NC(=O)[C@@H]1OC(=O)[C@H]1[C@@H](C)CC)NC(=O)[C@H](CC(C)C)NC(=O)OCc1ccccc1` gave a pIC50 in [1] of 7.33. On to `C=C[C@H](C[C@@H]1C[C@@H]1NC(=O)[C@@H]1OC(=O)[C@H]1[C@@H](C)CC)NC(=O)[C@H](Cc1ccccc1)NC(=O)OCc1ccccc1`, for which the negative logarithm of the IC50 (pIC50) in [1] was 7.52; in [7], 5.38. Further, the outcome in data set [4] and in data set [6] was Active. For the same compound, in data set [5], the “p53 accumulation (active/inactive)” value is “Active”. As to `CC(=O)N[C@@H](CSC(=O)[C@]1([C@@H](O)C(C)C)NC(=O)[C@H](C)[C@@H]1O)C(=O)O`, the inhibition entry in [9] and in [10] was “Active” each time. The compound `C=C[C@H](C[C@@H]1C[C@@H]1NC(=O)[C@@H]1OC(=O)[C@H]1[C@@H](C)CC)NC(=O)C(C)C` had a pIC50 in data set [1] of 6.64. Turning to `C[C@@]12OC(=O)[C@]1([C@@H](O)[C@@H]1C=CCCC1)NC(=O)[C@@H]2CCCl` [MARIZOMIB], the half-life in data set [8] was determined as 56 min.

As for `CC[C@H](C)[C@@H]1C(=O)O[C@H]1C(=O)N[C@H]1C[C@H]1C[C@@H](CCc1cccc2ccccc12)NC(=O)[C@H](C)NC(=O)OCc1ccccc1`, the pIC50 in data set [1] is 7.20. Compound `CC[C@H](C)[C@@H]1C(=O)O[C@H]1C(=O)N[C@H]1C[C@H]1C[C@@H](CCc1ccccc1)NC(=O)[C@H](C)N` gave a half-life in data set [8] of 600 min. Take `C=C[C@H](C[C@@H]1C[C@@H]1NC(=O)[C@@H]1OC(=O)[C@H]1[C@@H](C)CC)NC(=O)c1ccc2ccccc2c1`: the figures for the pIC50 in [1] and in data set [7] were 7.22 and 4.95, respectively. The outcome in data set [4] and in [6] was Active. Moreover, in data set [5], the “p53 accumulation (active/inactive)” value is “Active”.

Regarding `CC[C@H](C)[C@@H]1C(=O)O[C@H]1C(=O)N[C@H]1C[C@H]1C[C@@H](Cc1cccc2ccccc12)NC(=O)[C@H](C)NC(=O)OCc1ccccc1`, the pIC50 in data set [1] is 6.89. With `CC[C@H](C)[C@@H]1C(=O)O[C@H]1C(=O)N[C@H]1C[C@H]1C[C@@H](CCc1ccccc1)NC(=O)[C@H](C)NC(=O)OCc1ccccc1`, the pIC50 in [1] is 8.24; in data set [7], 5.74. In addition, the inhibition entry in data set [11], in [2] and in [3] was “Active” throughout. Besides, the result in data set [4] and in data set [6] was Active. Moreover, the “p53 accumulation (active/inactive)” value in data set [5] is “Active”. As to `C=C[C@H](C[C@@H]1C[C@@H]1NC(=O)[C@@H]1OC(=O)[C@H]1[C@@H](C)CC)NC(=O)[C@H](C)NC(=O)OCc1ccccc1`, the results for the negative logarithm of the IC50 (pIC50) in data set [1] and in [7] were 7.31 and 6.04, respectively. The outcome in [4] was Active. Take `COc1ccc(C[C@H](NC(=O)[C@H](C)NC(=O)CN2CCOCC2)C(=O)N[C@@H](Cc2ccccc2)C(=O)[C@]2(C)CO2)cc1`: the inhibition result in [2] and in data set [3] was “Active” each time.

As for `C=C[C@H](C[C@@H]1C[C@@H]1NC(=O)[C@@H]1OC(=O)[C@H]1[C@@H](C)CC)NC(=O)[C@H](C)NC(=O)OC(C)(C)C`, the negative-log IC50 (pIC50) in data set [1] is 7.11. The same measure, in the same setting: under `CC[C@H](C)[C@@H]1C(=O)O[C@H]1C(=O)N[C@H]1C[C@H]1C[C@@H](CCCc1ccccc1)NC(=O)[C@H](C)NC(=O)OCc1ccccc1` stands 7.46; under `C=C[C@H](C[C@@H]1C[C@@H]1NC(=O)[C@@H]1OC(=O)[C@H]1[C@@H](C)CC)NC(=O)CNC(=O)OCc1ccccc1`, 7.39; under `CC[C@H](C)[C@@H]1C(=O)O[C@H]1C(=O)N[C@H]1C[C@H]1C[C@H](NC(=O)[C@H](C)NC(=O)OCc1ccccc1)c1ccccc1`, 7.05. Same read-out and setting: the figure for `C=C[C@H](C[C@@H]1C[C@@H]1NC(=O)[C@@H]1OC(=O)[C@H]1[C@@H](C)CC)NC(=O)[C@H](Cc1c[nH]c2ccccc12)NC(=O)OCc1ccccc1` is 7.55; for `CC[C@H](C)[C@@H]1C(=O)O[C@H]1C(=O)N[C@H]1C[C@H]1C[C@@H](Cc1ccccc1)NC(=O)[C@H](C)NC(=O)OCc1ccccc1` it is 7.85; for `C=C[C@H](C[C@@H]1C[C@@H]1NC(=O)[C@@H]1OC(=O)[C@H]1[C@@H](C)CC)NC(=O)[C@H](C)NC(C)=O` it is 6.64. Same read-out and setting: under `C=C[C@H](C[C@@H]1C[C@@H]1NC(=O)[C@@H]1OC(=O)[C@H]1[C@@H](C)CC)NC(=O)C(C)(C)C` stands 6.68. Turning to `C=C[C@H](C[C@@H]1C[C@@H]1NC(=O)[C@@H]1OC(=O)[C@H]1[C@@H](C)CC)NC(=O)[C@H](C)N`, the pIC50 in [1] is 6.52. `CC(C)C[C@H](NC(=O)[C@H](CCc1ccccc1)NC(=O)CN1CCOCC1)C(=O)N[C@@H](Cc1ccccc1)C(=O)N[C@@H](CC(C)C)C(=O)[C@@]1(C)CO1`: the inhibition entry in data set [12] was “Active”. The compound `C=C[C@H](C[C@@H]1C[C@@H]1NC(=O)[C@@H]1OC(=O)[C@H]1[C@@H](C)CC)NC(=O)[C@H](C)NC(=O)c1ccccc1` showed a pIC50 in data set [1] of 7.10. Turning to `CC(C)C[C@H](NC(=O)[C@H](Cc1ccccc1)NC(=O)c1cnccn1)B(O)O` [BORTEZOMIB], the inhibition entry in data set [11] was “Active”. For the same compound, the result in data set [4] and in data set [6] was Active. In addition, the “p53 accumulation (active/inactive)” value in data set [5] is “Active”. In addition, in [7], the pIC50 was 8.00. Take `CC[C@H](C[C@@H]1C[C@@H]1NC(=O)[C@@H]1OC(=O)[C@H]1[C@@H](C)CC)NC(=O)[C@H](C)NC(=O)OCc1ccccc1`: the pIC50 in [1] is 7.42.
